According to ChEMBL document CHEMBL2040816, “Design, synthesis, and structure-activity relationship studies of novel millepachine derivatives as potent antiproliferative agents” (Eur J Med Chem, 2012):
Active and inactive are the calls of the source. The calls are words filed in the database; no cut-off is given here.

Key:
HepG2 [1] = assay: Antiproliferative activity against human HepG2 cells after 24 hrs by MTT assay; format: functional, cell-based; details: HepG2, 24 h
In short: (§1)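 MTT assay. 1 × 10⁴ cells per well were plated and incubated 24 h before dye was added (20 µL of 5 mg/mL MTT in PBS per well), then incubated until a purple precipitate formed. Precipitate dissolved in 150 µL DMSO after medium removal, then absorbance read.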

K562 = assay: Antiproliferative activity against human K562 cells after 24 hrs by MTT assay; format: functional, cell-based; details: K562, 24 h; in short: as §1
SK-OV-3 = assay: Antiproliferative activity against human SKOV3 cells after 24 hrs by MTT assay; format: functional, cell-based; details: SK-OV-3, 24 h; in short: as §1
HCT-116 = assay: Antiproliferative activity against human HCT116 cells after 24 hrs by MTT assay; format: functional, cell-based; details: HCT-116, 24 h; in short: as §1
HT-29 = assay: Antiproliferative activity against human HT-29 cells after 24 hrs by MTT assay; format: functional, cell-based; details: HT-29, 24 h; in short: as §1
SW-620 = assay: Antiproliferative activity against human SW620 cells after 24 hrs by MTT assay; format: functional, cell-based; details: SW-620, 24 h; in short: as §1
HepG2 [2] = assay: Inhibition of alpha-tubulin in human HepG2 cells assessed as decrease in microtubule formation at 1 uM after 24 hrs by DAPI staining-based immunofluorescence analysis; format: cell-based
HepG2 [3] = assay: Inhibition of alpha-tubulin in human HepG2 cells assessed as decrease in spindle formation at 1 uM after 24 hrs by DAPI staining-based immunofluorescence analysis; format: cell-based
HepG2 [4] = assay: Cell cycle arrest in human HepG2 cells assessed as accumulation at G1 phase at 1.25 uM after 8 hrs by propidium iodide staining-based flow cytometric analysis (reference value: 49.86%); format: functional
HepG2 [5] = assay: Cell cycle arrest in human HepG2 cells assessed as accumulation at S phase at 1.25 uM after 8 hrs by propidium iodide staining-based flow cytometric analysis (reference value: 32.43%); format: functional
HepG2 [6] = assay: Cell cycle arrest in human HepG2 cells assessed as accumulation at G2/M phase at 1.25 uM after 8 hrs by propidium iodide staining-based flow cytometric analysis (reference value: 17.72%); format: functional
HepG2 [7] = assay: Cell cycle arrest in human HepG2 cells assessed as accumulation at G1 phase at 2.5 uM after 8 hrs by propidium iodide staining-based flow cytometric analysis (reference value: 49.86%); format: functional
HepG2 [8] = assay: Cell cycle arrest in human HepG2 cells assessed as accumulation at S phase at 2.5 uM after 8 hrs by propidium iodide staining-based flow cytometric analysis (reference value: 32.43%); format: functional
HepG2 [9] = assay: Cell cycle arrest in human HepG2 cells assessed as accumulation at G2/M phase at 2.5 uM after 8 hrs by propidium iodide staining-based flow cytometric analysis (reference value: 17.72%); format: functional
HepG2 [10] = assay: Cell cycle arrest in human HepG2 cells assessed as accumulation at G1 phase at 5 uM after 8 hrs by propidium iodide staining-based flow cytometric analysis (reference value: 49.86%); format: functional
A549 = assay: Antitumor activity against human A549 cells xenografted in BALB/c mouse assessed as tumor growth inhibition at 20 mg/kg, iv administered at intervals of 2 days for 18 days relative to control; format: functional; details: read-out: GI
In short: (§2)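 Nude mice received 1 × 10⁷ A549 cells in 0.1 mL DMEM subcutaneously in the right gluteal region. At 100 mm³ tumour volume, 24 mice were randomised into four groups (n = 6). Test groups got 20 mg/kg in 0.2 mL physiological saline by tail vein every 2 days for 18 days. Vehicle control got saline; cisplatin 5 mg/kg weekly served as positive control. Tumour growth and body weight tracked; two-sided Student's t test.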

Mus musculus = assay: Toxicity in BALB/c mouse bearing human A549 cells assessed as decrease in body weight at 20 mg/kg, iv administered at intervals of 2 days for 18 days; format: organism-based; parameters: dose 20 mg/kg, route intravenous; details: in vivo; in short: as §2
HepG2 [11] = assay: Cell cycle arrest in human HepG2 cells assessed as accumulation at 5 uM after 8 hrs by propidium iodide staining-based flow cytometric analysis (reference value: 17.72%)
HepG2 [12] = assay: Cell cycle arrest in human HepG2 cells assessed as accumulation at G2/M phase at 5 uM after 8 hrs by propidium iodide staining-based flow cytometric analysis (reference value: […])

SMILES | IC50 (HepG2 [1]) [nM] | IC50 (K562) [nM] | IC50 (SK-OV-3) [nM] | IC50 (HCT-116) [nM] | IC50 (HT-29) [nM] | IC50 (SW-620) [nM] | inhibition (HepG2 [2]) | inhibition (HepG2 [3]) | Activity (HepG2 [4]) [%] | Activity (HepG2 [5]) [%] | Activity (HepG2 [6]) [%] | Activity (HepG2 [7]) [%] | Activity (HepG2 [8]) [%] | Activity (HepG2 [9]) [%] | Activity (HepG2 [10]) [%] | inhibition in vivo at 20 mg/kg (A549) [%] | Activity (Mus musculus) | Activity (HepG2 [11]) [%] | Activity (HepG2 [12]) [%]
CCN(CC)c1ccc(/C=C/C(=O)c2ccc(OC)c3c2OC(C)(C)C=C3)cc1 | 590 | 790 | 610 | 620 | 550 | 670 | Active | Active | 40.67 | 16.77 | 42.55 | 4.49 | 17.17 | 78.35 | 0 | 84.1 | Non-toxic | 9.99 | 90.01
COc1ccc(/C=C/C(=O)c2ccc(OC)c3c2OC(C)(C)C=C3)cc1 [MILLEPACHINE] | 1510 | 4560 | 2360 | 4660 | 3290 | 760 | Active | Active | 10.34 | 20.35 | 69.31 | 2.64 | 17.71 | 79.65 | 0.66 | 69.4 | Non-toxic | 91.65 | 7.68
